Test results published in ChEMBL document CHEMBL4251593, “Nontoxic combretafuranone analogues with high in vitro antibacterial activity” (Eur J Med Chem, 2018).
Converted amounts (≈) assume the structure as drawn.

Legend:
[1] = system: TERT-RPE1; assay: Cytotoxicity against human RPE1 cells assessed as reduction in cell viability after 48 hrs by ATPlite-based luminescent assay; settings: RPE-1, 48 h
In short: (§1)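 Cells were grown […] with 10% FBS, glutamax, NEAA and pen/strep at 37 °C, 5% CO2. Media were DMEM for RPE-1, HepG2 and BJ (BJ plus 10 ng/ml bFGF), F-12K for PC3, and IMDM for K562/HL-60. Cells were seeded at 500 per well and dosed from DMSO at 12 concentrations, 40 µM to 1 nM, in triplicate. After 48 h, intracellular ATP was read by luminescence. ED50 was obtained by variable-slope nonlinear regression.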

[2] = system: BJ; assay: Cytotoxicity against human BJ cells assessed as reduction in cell viability after 48 hrs by ATPlite-based luminescent assay; in short: as §1
[3] = system: K562; assay: Cytotoxicity against human K562 cells assessed as reduction in cell viability after 48 hrs by ATPlite-based luminescent assay; settings: K562, 48 h; in short: as §1
[4] = system: HL-60; assay: Cytotoxicity against human HL60 cells assessed as reduction in cell viability after 48 hrs by ATPlite-based luminescent assay; settings: HL-60, 48 h; in short: as §1
[5] = system: PC-3; assay: Cytotoxicity against human PC3 cells assessed as reduction in cell viability after 48 hrs by ATPlite-based luminescent assay; settings: PC-3, 48 h; in short: as §1
[6] = system: MCF7; assay: Cytotoxicity against human MCF7 cells assessed as reduction in cell viability after 48 hrs by ATPlite-based luminescent assay; settings: MCF7, 48 h
[7] = system: HepG2; assay: Cytotoxicity against human HepG2 cells assessed as reduction in cell viability after 48 hrs by ATPlite-based luminescent assay; settings: HepG2, 48 h; in short: as §1
[8] = system: TERT-RPE1; assay: Induction of apoptosis in human RPE1 cells assessed as caspase 3/7 activity after 24 hrs by caspase-glo luminescent assay; type: cell-based; settings: RPE-1, 24 h
In short: (§2)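 Cells were seeded at 500 per well in their growth media and exposed to 12 concentrations from 40 µM to 1 nM, delivered from DMSO, in triplicate. After 24 h, caspase-3/7 activity was read by Caspase-Glo luminescence. Data were normalized and ED50 was fitted by variable-slope nonlinear regression.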

[9] = system: K562; assay: Induction of apoptosis in human K562 cells assessed as caspase 3/7 activity after 24 hrs by caspase-glo luminescent assay; type: cell-based; settings: K562, 24 h; in short: as §2
[10] = system: HL-60; assay: Induction of apoptosis in human HL60 cells assessed as caspase 3/7 activity after 24 hrs by caspase-glo luminescent assay; type: cell-based; settings: HL-60, 24 h; in short: as §2
[11] = system: PC-3; assay: Induction of apoptosis in human PC3 cells assessed as caspase 3/7 activity after 24 hrs by caspase-glo luminescent assay; type: cell-based; settings: PC-3, 24 h; in short: as §2
[12] = system: HepG2; assay: Induction of apoptosis in human HepG2 cells assessed as caspase 3/7 activity after 24 hrs by caspase-glo luminescent assay; type: cell-based; settings: HepG2, 24 h; in short: as §2
[13] = system: Staphylococcus aureus; assay: Antibacterial activity against Staphylococcus aureus ATCC 6538 after 24 hrs by microdilution assay; type: functional; settings: ATCC 6538, 24 h
[14] = system: Staphylococcus aureus; assay: Antibacterial activity against methicillin-resistant Staphylococcus aureus HK5996/08 clinical isolate after 24 hrs by microdilution assay; type: functional; settings: HK5996/08, 24 h
[15] = system: Staphylococcus epidermidis; assay: Antibacterial activity against Staphylococcus epidermidis HK6966/08 clinical isolate after 24 hrs by microdilution assay; type: functional; settings: HK6966/08, 24 h
[16] = system: Enterococcus sp.; assay: Antibacterial activity against Enterococcus sp. HK14365/08 clinical isolate after 24 hrs by microdilution assay; type: functional; settings: HK14365/08, 24 h
[17] = system: Escherichia coli; assay: Antibacterial activity against Escherichia coli ATCC 8739 after 24 hrs by microdilution assay; type: functional; settings: ATCC 8739, 24 h
In short: (§3)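 Broth microdilution in Mueller-Hinton medium buffered to pH 7.4 (±0.2), with DMSO as diluent at no more than 2% final. Compounds were tested as 2-fold serial dilutions from 2000 to 0.488 µmol/l. The inoculum was 0.5 McFarland (1.5×10^8 cfu/ml). Plates were held at 37 °C and read visually at 24 and 48 h. MIC was taken as 95% growth inhibition versus control, determined twice in duplicate.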

[18] = system: Klebsiella pneumoniae; assay: Antibacterial activity against Klebsiella pneumoniae HK11750/08 clinical isolate after 24 hrs by microdilution assay; type: functional; settings: HK11750/08, 24 h
[19] = system: Klebsiella pneumoniae; assay: Antibacterial activity against Klebsiella pneumoniae HK14368/08 clinical isolate after 24 hrs by microdilution assay; type: functional; settings: HK14368/08, 24 h
[20] = system: Pseudomonas aeruginosa; assay: Antibacterial activity against Pseudomonas aeruginosa ATCC 9027 after 24 hrs by microdilution assay; type: functional; settings: ATCC 9027, 24 h; in short: as §3
[21] = system: Staphylococcus aureus; assay: Antibacterial activity against Staphylococcus aureus ATCC 6538 after 48 hrs by microdilution assay; type: functional; settings: ATCC 6538, 48 h
[22] = system: Staphylococcus aureus; assay: Antibacterial activity against methicillin-resistant Staphylococcus aureus HK5996/08 clinical isolate after 48 hrs by microdilution assay; type: functional; settings: HK5996/08, 48 h
[23] = system: Staphylococcus epidermidis; assay: Antibacterial activity against Staphylococcus epidermidis HK6966/08 clinical isolate after 48 hrs by microdilution assay; type: functional; settings: HK6966/08, 48 h
[24] = system: Enterococcus sp.; assay: Antibacterial activity against Enterococcus sp. HK14365/08 clinical isolate after 48 hrs by microdilution assay; type: functional; settings: HK14365/08, 48 h
[25] = system: Escherichia coli; assay: Antibacterial activity against Escherichia coli ATCC 8739 after 48 hrs by microdilution assay; type: functional; settings: ATCC 8739, 48 h; in short: as §3
[26] = system: Klebsiella pneumoniae; assay: Antibacterial activity against Klebsiella pneumoniae HK11750/08 clinical isolate after 48 hrs by microdilution assay; type: functional; settings: HK11750/08, 48 h
[27] = system: Klebsiella pneumoniae; assay: Antibacterial activity against Klebsiella pneumoniae HK14368/08 clinical isolate after 48 hrs by microdilution assay; type: functional; settings: HK14368/08, 48 h
[28] = system: Pseudomonas aeruginosa; assay: Antibacterial activity against Pseudomonas aeruginosa ATCC 9027 after 48 hrs by microdilution assay; type: functional; settings: ATCC 9027, 48 h; in short: as §3

| Structure (SMILES) | IC50 [1] [µM] | IC50 [2] [µM] | IC50 [3] [µM] | IC50 [4] [µM] | IC50 [5] [µM] | IC50 [6] [µM] | IC50 [7] [µM] | IC50 [8] [µM] | IC50 [9] [µM] | IC50 [10] [µM] | IC50 [11] [µM] | IC50 [12] [µM] | MIC95 [13] [µM] | MIC95 [14] [µM] | MIC95 [15] [µM] | MIC95 [16] [µM] | MIC95 [17] [µM] | MIC95 [18] [µM] | MIC95 [19] [µM] | MIC95 [20] [µM] | other results |
| --- | --- | --- | --- | --- | --- | --- | --- | --- | --- | --- | --- | --- | --- | --- | --- | --- | --- | --- | --- | --- | --- |
| Cc1ccc(C2=C(c3cccc(C(F)(F)F)c3)C(=O)OC2)cc1 | 1.33 | > 40 | 0.29 | 0.66 | > 40 | 19.1 | > 40 | > 40 | 0.31 | 2.66 | > 40 | > 40 | 31.2 (≈ 9.95 µg/mL) | 31.2 (≈ 9.95 µg/mL) | 15.6 (≈ 4.97 µg/mL) | > 500 | > 500 | > 500 | > 500 | > 500 | MIC95 [21]: 31.2 µM (≈ 9.95 µg/mL); MIC95 [22]: 31.2 µM (≈ 9.95 µg/mL); MIC95 [23]: 15.6 µM (≈ 4.97 µg/mL); MIC95 [24]: > 500 µM; MIC95 [25]: > 500 µM; MIC95 [26]: > 500 µM; MIC95 [27]: > 500 µM; MIC95 [28]: > 500 µM |
| Cc1ccc(C2=C(c3cccc(Cl)c3)C(=O)OC2)cc1 | 0.88 | > 40 | 0.21 | 0.48 | > 40 | > 40 | > 40 | > 40 | > 40 | > 40 | > 40 | > 40 | 1.95 (≈ 0.555 µg/mL) | 15.6 (≈ 4.45 µg/mL) | 15.6 (≈ 4.45 µg/mL) | > 500 | > 500 | > 500 | > 500 | > 500 | MIC95 [21]: 1.95 µM (≈ 0.555 µg/mL); MIC95 [22]: 15.6 µM (≈ 4.45 µg/mL); MIC95 [23]: 15.6 µM (≈ 4.45 µg/mL); MIC95 [24]: > 500 µM; MIC95 [25]: > 500 µM; MIC95 [26]: > 500 µM; MIC95 [27]: > 500 µM; MIC95 [28]: > 500 µM |
| O=C1OCC(c2ccc(C(F)(F)F)cc2)=C1c1ccc(Br)cc1 | 16.4 | > 40 | > 40 | > 40 | > 40 | 6.37 | 11.4 | > 40 | > 40 | > 40 | > 40 | > 40 | 62.5 (≈ 23.9 µg/mL) | 62.5 (≈ 23.9 µg/mL) | 125 (≈ 47.9 µg/mL) | > 500 | > 500 | > 500 | > 500 | > 500 | MIC95 [21]: 62.5 µM (≈ 23.9 µg/mL); MIC95 [22]: 62.5 µM (≈ 23.9 µg/mL); MIC95 [23]: 125 µM (≈ 47.9 µg/mL); MIC95 [24]: > 500 µM; MIC95 [25]: > 500 µM; MIC95 [26]: > 500 µM; MIC95 [27]: > 500 µM; MIC95 [28]: > 500 µM |
| O=C1OCC(c2ccc3c(c2)OCO3)=C1c1ccc2c(c1)OCO2 | 35.5 | > 40 | 16 | 17.4 | > 40 | > 40 | > 40 | > 40 | > 40 | > 40 | > 40 | > 40 | > 125 | > 125 | > 125 | > 125 | > 125 | > 125 | > 125 | > 125 | MIC95 [21]: > 125 µM; MIC95 [22]: > 125 µM; MIC95 [23]: > 125 µM; MIC95 [24]: > 125 µM; MIC95 [25]: > 125 µM; MIC95 [26]: > 125 µM; MIC95 [27]: > 125 µM; MIC95 [28]: > 125 µM |
| COc1ccc(C2=C(c3ccc(S(C)(=O)=O)cc3)COC2=O)cc1 | > 40 | > 40 | > 40 | > 40 | > 40 | > 40 | > 40 | > 40 | > 40 | > 40 | > 40 | > 40 | > 500 | > 500 | > 500 | > 500 | > 500 | > 500 | > 500 | > 500 | MIC95 [21]: > 500 µM; MIC95 [22]: > 500 µM; MIC95 [23]: > 500 µM; MIC95 [24]: > 500 µM; MIC95 [25]: > 500 µM; MIC95 [26]: > 500 µM; MIC95 [27]: > 500 µM; MIC95 [28]: > 500 µM |
